The source of these data is ChEMBL document CHEMBL4043282, “Discovery of the First Potent, Selective, and Orally Bioavailable Signal Peptide Peptidase-Like 2a (SPPL2a) Inhibitor Displaying Pronounced Immunomodulatory Effects In Vivo” (J Med Chem, 2018).

For one data set, the system named is Plasma. Description: Cmin in mouse plasma at 30 mg/kg, po bid administered at 8 and 16 hrs dosing interval between first and second dose respectively for 11 days measured predose on day 12 by LC/MS/MS analysis. Format: ADME, organism-based. As to conditions: in vivo, read-out: Cmin. In short, it runs like this: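 Mice gavaged bid in 0.5% MC:0.5% Tween or PEG:D5W 3:1; trough sample taken before the morning dose; 50 μL retro-orbital blood into LiHep tubes, kept on ice, plasma separated at 2823g for 5 min, stored at −20 °C until analysis.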

Data set [1] in a line: Octanol-buffer partition coefficient, log P of the compound by LC/MS/MS based shake flask method. In kind it is physicochemical.
The nature of data set [2]: Total concentration in Lewis rat blood at 1 mg/kg, po bid after 24 hrs by LC/MS/MS analysis. In kind it is ADME, organism-based. Particulars: read-out: Drug uptake.
A short description of data set [3]: Total plasma concentration in mouse at 100 mg/kg, po administered as single dose after 4 hrs by LC/MS/MS analysis. In kind it is ADME, organism-based.

The term logP denotes the decadic logarithm of the partition coefficient of the neutral form, usually between octanol and water. A lower logP goes with a more hydrophilic compound. Take `Cc1ncc(F)cc1NC(=O)C[C@H](C(=O)N[C@@H]1C(=O)N2CC3(CC3)CN2C(=O)c2ccccc21)C1CC1`: in the data set on Plasma, the concentration worked out at 1100 nM. Also, in data set [1], the logP was determined as 2.3. For the same molecule, the concentration at 24 h in data set [2] was 49 nM.

As for `Cc1ccccc1NC(=O)C[C@@H](C)C(=O)N[C@@H]1C(=O)N2CCCN2Cc2ccccc21`, in data set [3], the concentration at 4 h is 2090 nM.
